According to publication PMC2677188 (ACS chemical biology, 2009):
Values joined by “and” are separate entries in the source; they are usually repeats but may differ in a detail not shown here. Equal entries are not always repeated. Where two headings read alike, the source gives them in different places.

Tests used:
mTAAR1(T6.55M) = mTAAR1(T6.55M) (Mus musculus, UniProt Q923Y8, T268M); assay: cAMP agonist activity assay, mTAAR1; format: cell-based
mTAAR1(Y7.39N) = mTAAR1(Y7.39N) (Mus musculus, UniProt Q923Y8, Y287N); assay: cAMP agonist activity assay, mTAAR1; format: cell-based
mTAAR1(Y4.56F) = mTAAR1(Y4.56F) (Mus musculus, UniProt Q923Y8, Y153F); assay: cAMP agonist activity assay, mTAAR1; format: cell-based; conditions: for increase in potency versus wild type: mTAAR1(Y4.56F)
Summary of the method: (§1)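 Site-directed TAAR1 mutants were stably expressed in HEK293 cells (transfected, selected with G418). cAMP was measured with a HitHunter cAMP XS kit over concentration-response curves. Responses were expressed relative to the reference agonist at 10 μM (set as 100%). EC50 and Emax were obtained by curve fitting, averaged over N independent triplicate experiments, with SEM.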

mTAAR1(T6.55M/Y7.39N) = mTAAR1(T6.55M/Y7.39N) (Mus musculus, UniProt Q923Y8, T268M/Y287N); assay: cAMP agonist activity assay, mTAAR1; format: cell-based
rTAAR1(N7.39Y) = rTAAR1(N7.39Y) (Rattus norvegicus, UniProt Q923Y9, N287Y); assay: cAMP agonist activity assay, rTAAR1; format: cell-based
rTAAR1(A5.42L) = rTAAR1(A5.42L) (Rattus norvegicus, UniProt Q923Y9, A193L); assay: cAMP agonist activity assay, rTAAR1; format: cell-based; conditions: for decrease in potency versus wild type: rTAAR1(A5.42L)
Summary of the method: as §1

rTAAR1(A5.42I) = rTAAR1(A5.42I) (Rattus norvegicus, UniProt Q923Y9, A193I); assay: cAMP agonist activity assay, rTAAR1; format: cell-based; conditions: for decrease in potency versus wild type: rTAAR1(A5.42I)
Summary of the method: as §1

[1] = target: rTAAR1 (wild type rat TAAR1) (Rattus norvegicus, UniProt Q923Y9); assay: In vitro cAMP agonist activity assay; format: cell-based
[2] = target: T1, mTAAR1 (wild type mouse TAAR1) (Mus musculus, UniProt Q923Y8); assay: In vitro cAMP agonist activity assay, wild type mTAAR1; format: cell-based
rTAAR1(M6.55T/N7.39Y) = rTAAR1(M6.55T/N7.39Y) (Rattus norvegicus, UniProt Q923Y9, M268T/N287Y); assay: cAMP agonist activity assay, rTAAR1; format: cell-based
rTAAR1(A5.42T) = rTAAR1(A5.42T) (Rattus norvegicus, UniProt Q923Y9, A193T); assay: cAMP agonist activity assay, rTAAR1; format: cell-based
Summary of the method: as §1

rTAAR1(M6.55T) = rTAAR1(M6.55T) (Rattus norvegicus, UniProt Q923Y9, M268T); assay: cAMP agonist activity assay, rTAAR1; format: cell-based
[3] = target: T1, mTAAR1 (wild type mouse TAAR1); conditions: wild type receptors; cited from earlier work
rTAAR1(F4.56Y) = rTAAR1(F4.56Y) (Rattus norvegicus, UniProt Q923Y9, F153Y); assay: cAMP agonist activity assay, rTAAR1; format: cell-based
Summary of the method: as §1

Chain of rTAAR1(A5.42I) (Q923Y9 whole entry A193I): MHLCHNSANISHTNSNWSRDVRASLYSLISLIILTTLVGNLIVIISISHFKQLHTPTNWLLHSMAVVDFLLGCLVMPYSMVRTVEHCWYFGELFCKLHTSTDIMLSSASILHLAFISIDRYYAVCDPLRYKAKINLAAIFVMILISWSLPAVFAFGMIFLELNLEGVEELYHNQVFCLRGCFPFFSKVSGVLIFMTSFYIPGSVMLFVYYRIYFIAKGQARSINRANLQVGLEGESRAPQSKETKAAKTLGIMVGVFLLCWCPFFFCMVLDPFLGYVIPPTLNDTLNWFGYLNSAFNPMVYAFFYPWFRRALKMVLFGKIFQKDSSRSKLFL
Chain of rTAAR1 (wild type rat TAAR1) (Q923Y9 whole entry): as the sequence (Q923Y9 whole entry A193I) above, with I193A counted along it
Chain of rTAAR1(A5.42T) (Q923Y9 whole entry A193T): as the sequence (Q923Y9 whole entry A193I) above, with I193T counted along it
Chain of mTAAR1(Y4.56F) (Q923Y8 whole entry Y153F): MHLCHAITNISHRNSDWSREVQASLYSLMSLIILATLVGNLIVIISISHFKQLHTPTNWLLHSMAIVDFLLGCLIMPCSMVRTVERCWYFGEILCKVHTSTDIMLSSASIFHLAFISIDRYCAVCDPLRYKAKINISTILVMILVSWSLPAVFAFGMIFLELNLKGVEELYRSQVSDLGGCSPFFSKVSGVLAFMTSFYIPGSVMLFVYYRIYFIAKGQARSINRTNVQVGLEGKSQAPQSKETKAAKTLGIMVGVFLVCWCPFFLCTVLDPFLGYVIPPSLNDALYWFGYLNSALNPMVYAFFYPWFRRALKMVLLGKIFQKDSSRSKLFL
Chain of rTAAR1(A5.42L) (Q923Y9 whole entry A193L): as the sequence (Q923Y9 whole entry A193I) above, with I193L counted along it
T1 sequence (Q923Y8 whole entry): as the sequence (Q923Y8 whole entry Y153F) above, with F153Y counted along it
Chain of rTAAR1(F4.56Y) (Q923Y9 whole entry F153Y): as the sequence (Q923Y9 whole entry A193I) above, with F153Y, I193A counted along it
Chain of mTAAR1(Y7.39N) (Q923Y8 whole entry Y287N): as the sequence (Q923Y8 whole entry Y153F) above, with F153Y, Y287N counted along it
Chain of rTAAR1(M6.55T/N7.39Y) (Q923Y9 whole entry M268T/N287Y): as the sequence (Q923Y9 whole entry A193I) above, with I193A, M268T, N287Y counted along it
Chain of rTAAR1(N7.39Y) (Q923Y9 whole entry N287Y): as the sequence (Q923Y9 whole entry A193I) above, with I193A, N287Y counted along it
Chain of rTAAR1(M6.55T) (Q923Y9 whole entry M268T): as the sequence (Q923Y9 whole entry A193I) above, with I193A, M268T counted along it
Chain of mTAAR1(T6.55M/Y7.39N) (Q923Y8 whole entry T268M/Y287N): as the sequence (Q923Y8 whole entry Y153F) above, with F153Y, T268M, Y287N counted along it
Chain of mTAAR1(T6.55M) (Q923Y8 whole entry T268M): as the sequence (Q923Y8 whole entry Y153F) above, with F153Y, T268M counted along it

For NCCc1ccc(Oc2ccc(O)cc2)c(I)c1 [Compound 1, 3-Iodothyronamine], the EC50 (mTAAR1(T6.55M); read-out: EC50 ± SEM) was 1420 ± 592 nM, the “Emax ± SEM” value (mTAAR1(T6.55M); relative to 1) was 100 ± 0% and the EC50 (mTAAR1(Y7.39N); read-out: EC50 ± SEM) was 251 ± 43 nM. The “Emax ± SEM” value (mTAAR1(Y7.39N); relative to 1) was 100 ± 0%, the “increase in potency versus wild type” value (mTAAR1(Y4.56F)) was 5 fold and the EC50 (mTAAR1(T6.55M/Y7.39N); read-out: EC50 ± SEM) was 208 ± 60 nM. For the same compound, the “Emax ± SEM” value (mTAAR1(T6.55M/Y7.39N); relative to 1) was 100 ± 0%, the EC50 (rTAAR1(N7.39Y); read-out: EC50 ± SEM) was 135 nM and the “Emax ± SEM” value (rTAAR1(N7.39Y); relative to 1) was 100%. For the same compound, the “decrease in potency versus wild type” value (rTAAR1(A5.42L)) was 2 fold, the “Emax ± SEM” value (rTAAR1(A5.42L); rTAAR1 A5.42L (Table 3a), relative to 1) was 100 ± 0% and the EC50 (rTAAR1(A5.42L); read-out: EC50 ± SEM, rTAAR1 A5.42L (Table 3a)) was 58 ± 16 nM. The “decrease in potency versus wild type” value (rTAAR1(A5.42I)) was 3 fold, the “Emax ± SEM” value (rTAAR1(A5.42I); rTAAR1 A5.42I (Table 3a), relative to 1) was 100 ± 0% and the EC50 (rTAAR1(A5.42I); read-out: EC50 ± SEM, rTAAR1 A5.42I (Table 3a)) was 108 ± 14 nM. For the same compound, the EC50 ([1]; read-out: EC50 ± SEM, wild type rTAAR1, HEK293 cells, cAMP) was 33 ± 3 nM, the “Emax ± SEM” value ([1]; wild type rTAAR1, Emax = 100 % is the activity of 1 at 10 mM (so in the source)) was 100± 0% and the “rTAAR1 selectivity: fold more potent for rTAAR1 compared to mTAAR1” value ([1]; wild type receptors) was ~ 10 fold and 7–10 fold. The EC50 ([2]; read-out: EC50 ± SEM, wild type mTAAR1, HEK293 cells, cAMP) was 314 ± 43 nM, the “improvement of potency at mTAAR1 on eliminating the β-phenyl ring of 2, 5 and 7” value ([2]; wild type mTAAR1) was 24- to 32 fold and the “Emax ± SEM” value ([2]; wild type mTAAR1, Emax = 100 % is the activity of 1 at 10 mM (so in the source)) was 100 ± 0%. For the same compound, the EC50 (rTAAR1(M6.55T/N7.39Y); read-out: EC50 ± SEM) was 90 nM, the “Emax ± SEM” value (rTAAR1(M6.55T/N7.39Y); relative to 1) was 100% and the “fold less potent versus wild type” value (rTAAR1(A5.42T); rTAAR1(A5.42T)) was 3 fold. The “Emax ± SEM” value (rTAAR1(A5.42T); rTAAR1 A5.42T, relative to 1) was 100 ± 0%, the EC50 (rTAAR1(A5.42T); read-out: EC50 ± SEM, rTAAR1 A5.42T) was 88 ± 13 nM and the EC50 (rTAAR1(M6.55T); read-out: EC50 ± SEM) was 129 ± 43 nM. The “Emax ± SEM” value (rTAAR1(M6.55T); relative to 1) was 100 ±0% and the “fold less potent for mTAAR1 compared to rTAAR1” value [3] was 7 to 10 fold.

With NCCc1ccc(O)cc1 [Tyramine, tyramine] the EC50 (mTAAR1(Y4.56F)) was 40 ± 13 nM, the “increase in potency versus wild type” value (mTAAR1(Y4.56F)) was 7 fold and the Emax (mTAAR1(Y4.56F); read-out: Emax ± SEM) was 118 ± 8%. The EC50 (rTAAR1(A5.42L)) was about 2000 nM, the “decrease in potency versus wild type” value (rTAAR1(A5.42L)) was 31 fold and the Emax (rTAAR1(A5.42L); read-out: Emax ± SEM) was 102 ± 18%. For the same compound, the EC50 (rTAAR1(A5.42I)) was over 10000 nM, the “decrease in potency versus wild type” value (rTAAR1(A5.42I)) was 154 fold and the Emax (rTAAR1(A5.42I); read-out: Emax ± SEM) was 49 ± 7%. For the same compound, the EC50 [1] was 65 ± 1 nM, the Emax ([1]; read-out: Emax ± SEM) was 119 ± 7% and the EC50 [2] was 271 ± 52 nM. It also gave an Emax ([2]; read-out: Emax ± SEM) of 110 ± 2%, an EC50 (rTAAR1(F4.56Y)) of 54 ± 11 nM and an Emax (rTAAR1(F4.56Y); read-out: Emax ± SEM) of 108 ± 6%. For the same compound, the EC50 (rTAAR1(A5.42T)) was over 10000 nM, the “fold less potent versus wild type” value (rTAAR1(A5.42T); rTAAR1(A5.42T)) was 154 fold and the “less efficacious than wild type” value (rTAAR1(A5.42T); rTAAR1(A5.42T)) was 50%. The Emax (rTAAR1(A5.42T); read-out: Emax ± SEM) was 69 ± 5% and the “fold less potent for mTAAR1 compared to rTAAR1” value [3] was 7 to 10 fold.
